This note sets out measurements from ChEMBL document CHEMBL1268976, “Stereocontrolled facile synthesis and antimicrobial activity of oximes and oxime ethers of diversely substituted bispidines” (2010).

Holding throughout (format): functional
Test [1] relates to Candida albicans. Briefly: Antifungal activity against Candida albicans by broth microdilution method. The method in brief: (§1)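 Fungal panel of Candida albicans, Candida parapsilosis, Aspergillus niger and Cryptococcus neoformans, tested in vitro by standard NCCLS broth microdilution. The yeast susceptibility reference cited is M27-A.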
For orientation: Dilution methods test growth across graded concentrations, often in twofold steps.

In test [2] the test system is Klebsiella pneumoniae. As to the kind of experiment: Antibacterial activity against Klebsiella pneumoniae by broth microdilution method. In short, it runs like this:
(§2)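 In vitro broth microdilution following the NCCLS standard for bacteria (M7-A5). The test panel was Bacillus subtilis, Staphylococcus aureus, Klebsiella pneumoniae and Pseudomonas aeruginosa.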

In test [3] the test system is Cryptococcus neoformans. Briefly: Antimicrobial activity against Cryptococcus neoformans by broth microdilution method. In short, it runs like this:
as §1

In test [4] the test system is Pseudomonas aeruginosa. Briefly: Antibacterial activity against Pseudomonas aeruginosa by broth microdilution method. In short, it runs like this:
as §2

Test [5] relates to Bacillus subtilis. As to the kind of experiment: Antibacterial activity against Bacillus subtilis by broth microdilution method. In short, it runs like this: as §2
The test system of test [6] is Staphylococcus aureus. Briefly: Antibacterial activity against Staphylococcus aureus by broth microdilution method. The method in brief: as §2
The test system of test [7] is Aspergillus niger. As to the kind of experiment: Antifungal activity against Aspergillus niger by broth microdilution method. The method in brief:
as §1

In test [8] the test system is Candida parapsilosis. As to the kind of experiment: Antifungal activity against Candida parapsilosis by broth microdilution method. The conditions noted are these: Lodderomyces parapsilosis. In short, it runs like this: as §1

Values after ≈ are worked out from the molar mass of the structure shown.

A word on the MIC90: it is an inhibitory concentration at the 90% level, which refers to growth in some studies and to a panel of isolates in others.

For `CON=C1C2C(c3ccc(OC)cc3)NC(c3ccc(OC)cc3)C1C(c1ccc(OC)cc1)NC2c1ccc(OC)cc1` (centres undefined), the MIC90 in test [1] was greater than 128 µg/mL; in test [2] it was greater than 128 µg/mL; in test [3], 16 µg/mL (≈ 26.9 µM); in test [4], 16 µg/mL (≈ 26.9 µM); in test [5], 64 µg/mL (≈ 108 µM); in test [6], 32 µg/mL (≈ 53.9 µM). In addition, the figures for the MIC90 in test [7] and in test [8] were 16 µg/mL (≈ 26.9 µM) and 128 µg/mL (≈ 216 µM), respectively.
Regarding `ON=C1C2C(c3ccccc3Br)NC(c3ccccc3Br)C1C(c1ccccc1Br)NC2c1ccccc1Br` (centres undefined), the MIC90 in test [1], in test [2], in test [3], in test [4], in test [5] and in test [6] was greater than 128 µg/mL in each case. Also, the MIC90 in test [7] and in test [8] was greater than 128 µg/mL each time.
Regarding `CCOc1ccccc1C1NC(c2ccccc2OCC)C2C(=NOC)C1C(c1ccccc1OCC)NC2c1ccccc1OCC` (centres undefined), the MIC90 is greater than 128 µg/mL in test [1]; greater than 128 µg/mL in test [2]; 16 µg/mL (≈ 24.6 µM) in test [3]; 32 µg/mL (≈ 49.2 µM) in test [4]; greater than 128 µg/mL in test [5]; greater than 128 µg/mL in test [6]. Further, the MIC90 in test [7] was determined as 16 µg/mL (≈ 24.6 µM); in test [8] it was 64 µg/mL (≈ 98.5 µM).
For `C=CCOc1ccc(C2NC(c3ccc(OCC=C)cc3)C3C(=NOC)C2C(c2ccc(OCC=C)cc2)NC3c2ccc(OCC=C)cc2)cc1` (centres undefined), the MIC90 is greater than 128 µg/mL in test [1]; 16 µg/mL (≈ 22.9 µM) in test [2]; greater than 128 µg/mL in test [3]; 64 µg/mL (≈ 91.7 µM) in test [4]; 64 µg/mL (≈ 91.7 µM) in test [5]; greater than 128 µg/mL in test [6]. The MIC90 in test [7] was 64 µg/mL (≈ 91.7 µM); in test [8], 32 µg/mL (≈ 45.9 µM).
As for GENTAMICIN, the MIC90 in test [2] was 2 µg/mL; in test [4], 16 µg/mL; in test [5], 16 µg/mL; in test [6] it was 4 µg/mL.
For `CON=C1C2C(c3ccccc3Br)NC(c3ccccc3Br)C1C(c1ccccc1Br)NC2c1ccccc1Br` (centres undefined), the MIC90 in test [1], in test [2], in test [3], in test [4], in test [5] and in test [6] was greater than 128 µg/mL in each case. In addition, the figures for the MIC90 in test [7] and in test [8] were greater than 128 µg/mL and 64 µg/mL (≈ 81.1 µM), respectively.
For `CCCCOc1ccc(C2NC(c3ccc(OCCCC)cc3)C3C(=NOC)C2C(c2ccc(OCCCC)cc2)NC3c2ccc(OCCCC)cc2)cc1` (centres undefined), the MIC90 was greater than 128 µg/mL in test [1]; 64 µg/mL (≈ 84 µM) in test [2]; 32 µg/mL (≈ 42 µM) in test [3]; 64 µg/mL (≈ 84 µM) in test [4]; greater than 128 µg/mL in test [5]; greater than 128 µg/mL in test [6]. The MIC90 was 32 µg/mL (≈ 42 µM) in test [7] and greater than 128 µg/mL in test [8].
For `CON=C1C2C(c3cccc(OC)c3)NC(c3cccc(OC)c3)C1C(c1cccc(OC)c1)NC2c1cccc(OC)c1` (centres undefined), the MIC90 in test [1] was 128 µg/mL (≈ 216 µM); in test [2], greater than 128 µg/mL; in test [3], 128 µg/mL (≈ 216 µM); in test [4], 64 µg/mL (≈ 108 µM); in test [5], greater than 128 µg/mL; in test [6], 128 µg/mL (≈ 216 µM). The MIC90 is 16 µg/mL (≈ 26.9 µM) in test [7] and greater than 128 µg/mL in test [8].
Consider `COc1ccccc1C1NC(c2ccccc2OC)C2C(=NO)C1C(c1ccccc1OC)NC2c1ccccc1OC` (centres undefined), for which the MIC90 in test [1] is greater than 128 µg/mL; in test [2], 64 µg/mL (≈ 110 µM); in test [3] it was 32 µg/mL (≈ 55.2 µM); in test [4], 16 µg/mL (≈ 27.6 µM); in test [5] it was greater than 128 µg/mL; in test [6], greater than 128 µg/mL. The MIC90 in test [7] came out at 16 µg/mL (≈ 27.6 µM); in test [8], 32 µg/mL (≈ 55.2 µM).
In the case of `ON=C1C2C(c3ccc(F)cc3)NC(c3ccc(F)cc3)C1C(c1ccc(F)cc1)NC2c1ccc(F)cc1` (centres undefined), the MIC90 in test [1] is 4 µg/mL (≈ 7.53 µM); in test [2], 64 µg/mL (≈ 120 µM); in test [3] it was 128 µg/mL (≈ 241 µM); in test [4] it was 32 µg/mL (≈ 60.2 µM); in test [5], 64 µg/mL (≈ 120 µM); in test [6] it was 16 µg/mL (≈ 30.1 µM). Also, the MIC90 in test [7] is 4 µg/mL (≈ 7.53 µM); in test [8], greater than 128 µg/mL.
Take `CON=C1C2C(c3ccc(F)cc3)NC(c3ccc(F)cc3)C1C(c1ccc(F)cc1)NC2c1ccc(F)cc1` (centres undefined): the MIC90 in test [1] stood at 2 µg/mL (≈ 3.67 µM); in test [2], 16 µg/mL (≈ 29.3 µM); in test [3], 32 µg/mL (≈ 58.7 µM); in test [4] it was 4 µg/mL (≈ 7.33 µM); in test [5], 64 µg/mL (≈ 117 µM); in test [6], 8 µg/mL (≈ 14.7 µM). In addition, the values for the MIC90 in test [7] and in test [8] were 2 µg/mL (≈ 3.67 µM) and greater than 128 µg/mL, respectively.
For `ON=C1C2C(c3cccc(Br)c3)NC(c3cccc(Br)c3)C1C(c1cccc(Br)c1)NC2c1cccc(Br)c1` (centres undefined), the MIC90 in test [1], in test [2], in test [3], in test [4], in test [5] and in test [6] was greater than 128 µg/mL throughout. The MIC90 in test [7] and in test [8] was greater than 128 µg/mL throughout.
`CCc1ccc(C2NC(c3ccc(CC)cc3)C3C(=NOC)C2C(c2ccc(CC)cc2)NC3c2ccc(CC)cc2)cc1` (centres undefined): the MIC90 was 128 µg/mL (≈ 218 µM) in test [1]; 64 µg/mL (≈ 109 µM) in test [2]; greater than 128 µg/mL in test [3]; 32 µg/mL (≈ 54.6 µM) in test [4]; greater than 128 µg/mL in test [5]; greater than 128 µg/mL in test [6]. Besides, the MIC90 in test [7] is greater than 128 µg/mL; in test [8] it was 32 µg/mL (≈ 54.6 µM).
For the compound `CON=C1C2C(c3ccccc3Cl)NC(c3ccccc3Cl)C1C(c1ccccc1Cl)NC2c1ccccc1Cl` (centres undefined), the MIC90 was 16 µg/mL (≈ 26.2 µM) in test [1]; 4 µg/mL (≈ 6.54 µM) in test [2]; 16 µg/mL (≈ 26.2 µM) in test [3]; 16 µg/mL (≈ 26.2 µM) in test [4]; greater than 128 µg/mL in test [5]; 16 µg/mL (≈ 26.2 µM) in test [6]. In addition, the results for the MIC90 in test [7] and in test [8] were 2 µg/mL (≈ 3.27 µM) and greater than 128 µg/mL, respectively.
In the case of `CCOc1ccc(C2NC(c3ccc(OCC)cc3)C3C(=NOC)C2C(c2ccc(OCC)cc2)NC3c2ccc(OCC)cc2)cc1` (centres undefined), the MIC90 is greater than 128 µg/mL in test [1]; 32 µg/mL (≈ 49.2 µM) in test [2]; 16 µg/mL (≈ 24.6 µM) in test [3]; 32 µg/mL (≈ 49.2 µM) in test [4]; greater than 128 µg/mL in test [5]; greater than 128 µg/mL in test [6]. For the same compound, the results for the MIC90 in test [7] and in test [8] were 8 µg/mL (≈ 12.3 µM) and 128 µg/mL (≈ 197 µM), respectively.
Regarding `CON=C1C2C(c3ccccc3F)NC(c3ccccc3F)C1C(c1ccccc1F)NC2c1ccccc1F` (centres undefined), the MIC90 was 8 µg/mL (≈ 14.7 µM) in test [1]; 16 µg/mL (≈ 29.3 µM) in test [2]; greater than 128 µg/mL in test [3]; 4 µg/mL (≈ 7.33 µM) in test [4]; 32 µg/mL (≈ 58.7 µM) in test [5]; 64 µg/mL (≈ 117 µM) in test [6]. Moreover, the MIC90 in test [7] worked out at 4 µg/mL (≈ 7.33 µM); in test [8], 64 µg/mL (≈ 117 µM).
Turning to `CON=C1C2C(c3cccc(Cl)c3)NC(c3cccc(Cl)c3)C1C(c1cccc(Cl)c1)NC2c1cccc(Cl)c1` (centres undefined), the MIC90 in test [1] is greater than 128 µg/mL; in test [2], 64 µg/mL (≈ 105 µM); in test [3], greater than 128 µg/mL; in test [4], greater than 128 µg/mL; in test [5] it was greater than 128 µg/mL; in test [6], greater than 128 µg/mL. The results for the MIC90 in test [7] and in test [8] were 64 µg/mL (≈ 105 µM) and greater than 128 µg/mL, respectively.
As to `ON=C1C2C(c3ccccc3)NC(c3ccccc3)C1C(c1ccccc1)NC2c1ccccc1` (centres undefined), the MIC90 in test [1], in test [2], in test [3], in test [4], in test [5] and in test [6] was greater than 128 µg/mL each time. Also, the MIC90 in test [7] and in test [8] was greater than 128 µg/mL throughout.
With `OC(Cn1cncn1)(Cn1cncn1)c1ccc(F)cc1F` [FLUCONAZOLE], the MIC90 in test [1] came to 1 µg/mL (≈ 3.27 µM); in test [3], 2 µg/mL (≈ 6.53 µM); in test [7], 4 µg/mL (≈ 13.1 µM); in test [8] it was 2 µg/mL (≈ 6.53 µM).
